Article PMC9473745 (Cell chemical biology, 2021)
“Also recorded” adds a separate entry of the source. Where two headings read alike, the source gives them in different places.

Key:
[1] = target: USP7 catalytic domain (Homo sapiens, UniProt Q93009); test: Ubiquitin rhodamine 110 kinetic assay, USP7 catalytic domain; format: biochemical
In short: (§1)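 Human DUB constructs, each N-terminally 6xHis-tagged and expressed in E. coli BL21(DE3): USP7 full length (AA 1–1102), USP7 catalytic domain (AA 208–560), USP8 catalytic domain (AA 743–1110) and USP30 catalytic domain (AA 65–517). Ub-Rho110 was then added and fluorescence (ex 485/em 535 nm) read each minute over 30 min. Initial rates were normalized to no-compound wells and fitted (variable slope) for IC50; each run at least twice, SEM.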

[2] = system: full-length USP7; test: Kinetic Ub-Rho assay, full-length USP7; format: biochemical, human; settings: dose-response
In short: as §1

[3] = system: USP7; test: Ub-Rho endpoint screen of spiro indolinone expansion set, USP7; format: biochemical, human; settings: 8-point dose-response in triplicate
In short: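 Enzyme and acoustically dispensed test compound were incubated 1 h; DMSO-only wells served as neutral control. Ub-Rho110 was then added and the reaction run 10 min at room temperature without a quench. Fluorescence was read at ex 485/em 535 nm.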

[4] = system: USP8; test: Ub-Rho endpoint screen of spiro indolinone expansion set, USP8; format: biochemical, human; settings: 8-point dose-response in triplicate
In short: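 Enzyme and test compound were incubated 10 min; DMSO wells served as control. Ub-Rho110 was then added and the reaction run 30 min–3 h at room temperature depending on DUB. Stopped with assay buffer plus 0.2% TFA and read at ex 485/em 535 nm.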

[5] = target: T1, USP28 catalytic domain (Homo sapiens, UniProt Q96RU2); test: Ubiquitin rhodamine 110 kinetic assay, USP28; format: biochemical; settings: for potency relative to AZ1: USP28 IC50 compared with AZ1
T1 sequence (Q96RU2 149-703): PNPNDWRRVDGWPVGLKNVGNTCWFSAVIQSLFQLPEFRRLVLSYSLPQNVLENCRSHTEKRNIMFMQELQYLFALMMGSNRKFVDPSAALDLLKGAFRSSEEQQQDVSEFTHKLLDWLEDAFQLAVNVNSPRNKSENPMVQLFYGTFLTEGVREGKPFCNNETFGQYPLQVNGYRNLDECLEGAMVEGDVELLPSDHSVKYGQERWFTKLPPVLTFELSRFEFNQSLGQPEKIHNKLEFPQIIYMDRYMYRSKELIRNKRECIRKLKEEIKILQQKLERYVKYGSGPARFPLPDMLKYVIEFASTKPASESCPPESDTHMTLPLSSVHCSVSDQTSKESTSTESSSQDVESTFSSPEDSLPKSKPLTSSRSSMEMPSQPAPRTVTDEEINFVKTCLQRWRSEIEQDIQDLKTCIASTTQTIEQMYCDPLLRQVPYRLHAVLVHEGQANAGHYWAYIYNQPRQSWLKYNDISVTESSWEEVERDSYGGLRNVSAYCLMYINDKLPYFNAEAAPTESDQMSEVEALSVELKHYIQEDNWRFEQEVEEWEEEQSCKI

[6] = system: USP28 in HEK293T lysates; test: Quantitative activity-based protein profiling; format: binding, human; settings: HEK293T lysate, 250 μM compound, Ub-PA/Ub-VME probes
In short: (§2)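 HEK293T cells were lysed in NP-40/glycerol/TCEP buffer with protease and phosphatase inhibitors, and lysate was diluted to 10 mg/mL. Lysate was incubated with 250 μM test compound or DMSO for 30 min at room temperature, with a selective USP7 inhibitor as positive control. Biotin-Ub-PA and biotin-Ub-VME (1 μM each) were added for 15 min. Labelled proteins were captured on streptavidin, trypsin-digested on bead and TMT-labelled. Quantified by multidimensional LC-MS using reporter-ion protein-level values.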

[7] = system: USP28 in HEK293T cellular lysate; test: Competitive ABPP with western blot readout for USP28; format: binding, human; settings: 1 hour pre-treatment, dose-response
In short: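 Lysate was pre-incubated with compound or DMSO for 1 h at RT. It was then labeled with 1:1 Ub-PA/Ub-VME (2 μM final) for 30 min at RT with shaking. Samples were denatured at 95°C, run on SDS-PAGE, and immunoblotted with anti-USP28 rabbit monoclonal.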

[8] = target: T2, USP30 catalytic domain (Homo sapiens, UniProt Q70CQ3); test: Ubiquitin rhodamine 110 kinetic assay, USP30; format: biochemical
T2 sequence (Q70CQ3 65-517): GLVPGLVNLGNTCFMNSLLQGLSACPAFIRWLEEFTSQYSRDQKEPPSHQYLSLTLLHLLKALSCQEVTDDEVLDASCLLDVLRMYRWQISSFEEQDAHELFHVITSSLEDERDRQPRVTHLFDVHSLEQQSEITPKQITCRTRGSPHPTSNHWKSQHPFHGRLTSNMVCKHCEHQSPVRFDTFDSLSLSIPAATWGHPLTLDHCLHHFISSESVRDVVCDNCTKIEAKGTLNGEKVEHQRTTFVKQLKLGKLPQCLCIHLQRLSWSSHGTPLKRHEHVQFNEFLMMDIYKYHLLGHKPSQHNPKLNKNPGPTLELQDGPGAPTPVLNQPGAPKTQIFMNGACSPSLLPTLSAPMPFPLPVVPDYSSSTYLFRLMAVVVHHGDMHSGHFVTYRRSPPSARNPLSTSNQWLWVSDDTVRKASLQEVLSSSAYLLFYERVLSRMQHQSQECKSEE
In short: as §1

[9] = system: native USP25 in HEK293T lysates; test: Quantitative activity-based protein profiling; format: binding, human; settings: HEK293T lysate, 250 μM compound, Ub-PA/Ub-VME probes
In short: as §2

[10] = system: other DUBs detected in cell lysate; test: Quantitative activity-based protein profiling; format: binding, human; settings: HEK293T lysate, 250 μM compound, Ub-PA/Ub-VME probes
In short: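 Aliquots were treated with 250 μM compound or DMSO for 30 min at RT, then processed to peptides. Peptides were TFA-acidified, C18-desalted, and TMT-labeled for 1 h at RT. Peptides were mapped to unique genes, and reporter ions were aggregated into protein-level values.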

[11] = target: T3, USP8 catalytic domain (Homo sapiens, UniProt P40818); test: Ubiquitin rhodamine 110 kinetic assay, USP8; format: biochemical; settings: kinetic Ub-Rho assay
T3 sequence (P40818 743-1110): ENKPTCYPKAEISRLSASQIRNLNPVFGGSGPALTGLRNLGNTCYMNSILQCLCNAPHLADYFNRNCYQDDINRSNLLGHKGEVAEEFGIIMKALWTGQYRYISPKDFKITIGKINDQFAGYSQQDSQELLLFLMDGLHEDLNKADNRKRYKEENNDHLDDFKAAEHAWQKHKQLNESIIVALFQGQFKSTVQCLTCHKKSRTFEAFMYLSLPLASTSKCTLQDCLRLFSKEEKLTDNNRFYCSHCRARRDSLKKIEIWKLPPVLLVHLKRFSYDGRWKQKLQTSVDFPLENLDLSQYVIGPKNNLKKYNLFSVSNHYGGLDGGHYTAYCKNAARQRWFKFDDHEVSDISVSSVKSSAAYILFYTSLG
In short: as §1

[12] = target: USP10 catalytic domain (Homo sapiens, UniProt Q14694); test: Ubiquitin rhodamine 110 kinetic assay, USP10; format: biochemical; settings: read-out: IC50 ± SEM, kinetic Ub-Rho assay, 12-point dose-response, mean ± SEM (n)
USP10 catalytic domain, sequence (Q14694 376-798): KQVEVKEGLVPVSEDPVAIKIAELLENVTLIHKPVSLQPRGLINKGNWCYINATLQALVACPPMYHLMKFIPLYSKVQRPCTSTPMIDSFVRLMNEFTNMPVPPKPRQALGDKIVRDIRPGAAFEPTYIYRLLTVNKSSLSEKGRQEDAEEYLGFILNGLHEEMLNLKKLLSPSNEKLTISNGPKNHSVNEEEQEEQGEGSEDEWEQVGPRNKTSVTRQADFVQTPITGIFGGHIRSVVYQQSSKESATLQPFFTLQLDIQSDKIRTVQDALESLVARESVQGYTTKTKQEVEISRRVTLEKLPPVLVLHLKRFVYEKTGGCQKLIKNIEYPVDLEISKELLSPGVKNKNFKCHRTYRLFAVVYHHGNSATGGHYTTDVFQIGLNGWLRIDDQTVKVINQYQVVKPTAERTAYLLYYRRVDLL
In short: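 Enzyme was the human USP10 catalytic domain (aa 376–798), N-6xHis, E. coli-expressed, purified by Ni-NTA and Superdex 200. Fluorescence (ex 485/em 535 nm) was read every minute for 30 min. Initial rates were normalized to no-compound control and fitted with a variable-slope model; runs ≥2, SEM.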

[13] = system: USP8; test: Ubiquitin-AMC kinetic assay, USP8; format: biochemical, human; settings: dose-response
In short: (§3)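 Same kinetic protocol as the Ub-Rho110 assay, with Ub-AMC as substrate. His-tagged catalytic domains were used: USP8 (AA 743–1110) and USP10 (AA 376–798). Read at ex 345/em 445 nm each minute over 30 min. IC50 came from initial rates normalized to no-compound wells and was compared with the Ub-Rho110 value.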

[14] = system: USP10; test: Ubiquitin-AMC kinetic assay, USP10; format: biochemical, human; settings: dose-response
In short: as §3

[15] = IC50 ± SEM, USP28, catalytic domain of the human protein, kinetic Ub-Rho assay, mean ± SEM (n)

USP7 catalytic domain, sequence (Q93009 208-560): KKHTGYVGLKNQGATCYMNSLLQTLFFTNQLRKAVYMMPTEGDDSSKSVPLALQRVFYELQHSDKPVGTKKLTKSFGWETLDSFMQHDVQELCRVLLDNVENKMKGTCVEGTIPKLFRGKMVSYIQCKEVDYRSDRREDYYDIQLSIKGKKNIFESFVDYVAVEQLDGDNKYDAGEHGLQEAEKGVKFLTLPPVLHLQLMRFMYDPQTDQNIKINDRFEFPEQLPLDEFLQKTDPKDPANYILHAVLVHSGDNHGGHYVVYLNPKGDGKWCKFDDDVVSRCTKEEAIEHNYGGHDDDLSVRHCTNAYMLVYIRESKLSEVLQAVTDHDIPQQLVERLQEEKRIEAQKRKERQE

Cc1nn(-c2ccccc2)c2c1C1(C(=O)Nc3ccccc31)N1C(=N2)Sc2ccccc21 (centres unmarked) [AV-9606–27, 3-methyl-1-phenyl-1H-spiro[benzo[4,5]thiazolo[3,2-a]pyrazolo[3,4-d]pyrimidine-4,3’-indolin]-2’-one]
IC50 ([1]; read-out: IC50 ± SEM, USP7, kinetic Ub-Rho assay, 12-point dose-response, mean ± SEM (n)): 4680 ± 1050 nM

CC(C)c1[nH]nc2c1C1(C(=O)Nc3ccccc31)C(C#N)=C(N)O2 (centres unmarked) [AV-9606–41, 6’-amino-3’-isopropyl-2-oxo-2’H-spiro[indoline-3,4’-pyrano[2,3-c]pyrazole]-5’-carbonitrile]
IC50 [1]: 3830 ± 1600 nM
inhibition of full-length USP7 [2]: no inhibition of full-length protein; also recorded: no activity against a full-length protein
activity against USP7 in expansion set screen [3]: active against USP7
activity against USP8 in expansion set screen [4]: inactive against USP8

O=C1c2ccccc2NC2(C(=O)Nc3ccc(Br)cc32)N1c1ccccc1 (centres unmarked) [AV-9606–99, 5-bromo-3’-phenyl-1’H-spiro[indoline-3,2’-quinazoline]-2,4’(3’H)-dione]
IC50 [5, 15]: 4330 ± 1080 nM

Cc1ccc(S(=O)(=O)N(C)C)cc1NC(=O)Cc1ccc(Cl)c(Cl)c1 [AV-9606–129, 2-(3,4-dichlorophenyl)-N-(5-(N,N-dimethylsulfamoyl)-2-methylphenyl)acetamide]
IC50 [5, 15]: 402 ± 197 nM

O=c1ccc(-c2noc(Cc3ccc(Cl)c(Cl)c3)n2)c[nH]1 [AV-9606–180, 5-(5-(3,4-dichlorobenzyl)-1,2,4-oxadiazol-3-yl)pyridin-2(1H)-one]
IC50 ([5]; IC50, USP28): ≤ 100 nM
potency relative to AZ1 [5]: approximately 10 fold
blockage of probe labeling of USP28 [6]: strong inhibition of USP28
blockage of USP28 labeling by covalent probe (western blot) [7]: good dose-dependent inhibition and prevention of probe labeling

CC(C)NS(=O)(=O)c1cccc2c(NC(=O)[C@H](Cc3ccccc3)NC(=O)c3ccccc3)cccc12 [AV-11324–5, (S)-N-(1-((5-(N-isopropylsulfamoyl)naphthalen-1-yl)amino)-1-oxo-3-phenylpropan-2-yl)benzamide]
IC50 [8]: 275 ± 70 nM

O=c1ccc(-c2noc(Cc3cccc(Cl)c3)n2)c[nH]1 [AV-11324–75, 5-(5-(3-chlorobenzyl)-1,2,4-oxadiazol-3-yl)pyridin-2(1H)-one]
IC50 [5, 15]: 176 ± 73 nM
blockage of USP28 labeling by covalent probe (western blot) [7]: good dose-dependent inhibition and prevention of probe labeling

OCCNCc1cc(Br)ccc1OCc1ccc(F)c(C(F)(F)F)c1 [AZ1]
blockage of probe labeling of USP25 [9]: strongly blocked labeling of USP25
blockage of probe labeling of USP28 [6]: little impact on USP28
activity toward other DUBs detected [10]: did not exhibit activity toward any other DUBs

COc1ccc(C(=O)COC(=O)c2ccccc2NS(=O)(=O)c2ccc(O)c([N+](=O)[O-])c2)cc1 [Compound Z56965384]
inhibition of off-target DUB USP8 [11]: confirmed inhibition
IC50 [12]: 26600 ± 4690 nM
increase in IC50 value with Ubiquitin-AMC versus Ub-Rho [13]: 3–10 fold
increase in IC50 value with Ubiquitin-AMC versus Ub-Rho [14]: 3–10 fold

CCCc1nc2sc3c(NCCc4ccc(OC)c(OC)c4)ncnc3c2c2c1CCC2 [bin-01–07-07, N-(3,4-dimethoxyphenethyl)-4-propyl-2,3-dihydro-1H-cyclopenta[4’,5’]pyrido[3’,2’:4,5]thieno[3,2-d]pyrimidin-7-amine]
IC50 ([5]; IC50, USP28): ≤ 100 nM
IC50 [5, 15]: 46 ± 17 nM
potency relative to AZ1 [5]: approximately 10 fold
blockage of probe labeling of USP28 [6]: strong inhibition of USP28
blockage of USP28 labeling by covalent probe (western blot) [7]: good dose-dependent inhibition and prevention of probe labeling
